Experimental data collected from several papers.
Values after ≈ are worked out from the molar mass of the structure shown.
Organism: Bacillus subtilis

| Compound | read-out | technique | strain | tested at | measurement | value |
| --- | --- | --- | --- | --- | --- | --- |
| O=C(O)c1ccc(-n2cc(/C=N/Nc3ccc(C(F)(F)F)cc3)c(-c3cccc(F)c3)n2)cc1 | microbial growth |  | ATCC6623 |  | MIC | 12.5 µg/mL (≈ 26.7 µM) |
| N#CC(=Cc1ccc([N+](=O)[O-])cc1)C1=NC(=O)C(=Cc2cn(-c3ccccc3)nc2-c2ccccc2)S1 | microbial growth | well diffusion |  | 100000 µg/mL | inhibition zone | 23 mm |
| O=C(O)CN1C(=O)/C(=C/c2c3ccccc3c(-c3ccc(N(c4ccccc4)c4ccccc4)cc3)c3ccccc23)NC1=S | microbial killing | broth dilution | ATCC6633 |  | MBC | > 1000 µg/mL |
| CC1(C)S[C@@H]2[C@H](NC(=O)[C@H](N)c3ccccc3)C(=O)N2[C@H]1C(=O)O | microbial growth | agar dilution | ATCC6633 | 26.93 µM | inhibition | 100% |
| N#CC(=Cc1ccc(Cl)cc1)C1=NC(=O)C(=Cc2cn(-c3ccccc3)nc2-c2ccccc2)S1 | microbial growth | well diffusion |  | 100000 µg/mL | inhibition zone | 22 mm |
| Cc1cc(N)c2ccccc2[n+]1CCCCCCCCCC[n+]1c(C)cc(N)c2ccccc21 | microbial growth | disc diffusion |  | 50 µg/disc | inhibition zone | 11 mm |
| N#CC(=Cc1ccccc1O)C1=NC(=O)C(=Cc2cn(-c3ccccc3)nc2-c2ccccc2)S1 | microbial killing | broth dilution |  |  | MBC | 0.5 µg/mL (≈ 1.05 µM) |
| O=C1NC(=S)N/C1=C\c1ccc(-c2ccc(N(c3ccccc3)c3ccccc3)cc2)cc1 | microbial killing | broth dilution | ATCC6633 |  | MBC | > 1000 µg/mL |
| CO[C@H]1O[C@H](COC(c2ccccc2)(c2ccccc2)c2ccccc2)[C@@H](OC(=O)c2ccc(C(C)(C)C)cc2)[C@H](OC(=O)c2ccc(C(C)(C)C)cc2)[C@H]1OC(=O)c1ccc(C(C)(C)C)cc1 | microbial killing | broth dilution |  |  | MBC | 16 µg/mL (≈ 17.4 µM) |
| CCOC(=O)c1c(N)csc1-c1cn(-c2ccccc2)nc1-c1ccc(C)cc1 | microbial growth | well diffusion |  | 100000 µg/mL | inhibition zone | 28 mm |
| O=C1NC(=S)S/C1=C\c1ccc(-c2ccc(N(c3ccccc3)c3ccccc3)cc2)cc1 | microbial killing | broth dilution | ATCC6633 |  | MBC | > 1000 µg/mL |
| O=C(O)c1ccc(-n2cc(/C=N/Nc3cc(F)ccc3F)c(-c3cccc(F)c3)n2)cc1 | microbial growth |  | ATCC6623 |  | MIC | 6.25 µg/mL (≈ 14.3 µM) |
| O=C(O)CN1C(=O)/C(=C/c2c3ccccc3c(-c3ccc(N(c4ccccc4)c4ccccc4)cc3)c3ccccc23)SC1=S | microbial killing | broth dilution | ATCC6633 |  | MBC | > 1000 µg/mL |
| O=C(O)c1ccc(-n2cc(/C=N/Nc3ccc(Cl)cc3Cl)c(-c3cccc(F)c3)n2)cc1 | microbial growth |  | ATCC6623 |  | MIC | 1.56 µg/mL (≈ 3.32 µM) |
